Assay results: ChEMBL document CHEMBL4052830, “Dual Nicotinic Acetylcholine Receptor α4β2 Antagonists/α7 Agonists: Synthesis, Docking Studies, and Pharmacological Evaluation of Tetrahydroisoquinolines and Tetrahydroisoquinolinium Salts” (J Med Chem, 2018)
pEC50, pIC50, pKi: −log10 of the molar value. Activity calls are given as the source filed them. The rule behind the calls is not given here.

Columns and labels:
[1] = biological target: Neuronal acetylcholine receptor; alpha4/beta2 (Rattus norvegicus, UniProt P09483+P12390); assay: Displacement of [3H]epibatidine from rat alpha4beta2 nAChR expressed in HEK293 cell membranes after 4 hrs by scintillation counting method
Outline: (§1)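 Membranes from HEK293 lines stably expressing α3β4, α4β4 or α4β2 nAChR, [3H]epibatidine competition binding. Ki came from concentration-inhibition curves. Means of 3–5 experiments in duplicate.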

[2] = biological target: Neuronal acetylcholine receptor; alpha4/beta4 (Rattus norvegicus, UniProt P09483+P12392); assay: Displacement of [3H]epibatidine from rat alpha4beta4 nAChR expressed in HEK293 cell membranes after 4 hrs by scintillation counting method; outline: as §1
[3] = biological target: T1, Neuronal acetylcholine receptor; alpha3/beta4 (Rattus norvegicus, UniProt P04757+P12392); assay: Displacement of [3H]epibatidine from rat alpha3beta4 nAChR expressed in HEK293 cell membranes after 4 hrs by scintillation counting method; outline: as §1
[4] = biological target: T1, Neuronal acetylcholine receptor; alpha3/beta4; assay: Antagonist activity at rat alpha3beta4 nAChR expressed in HEK293 cells assessed as inhibition of (S)-nicotine-induced […] response measured up to 90 secs by FMP assay; format: cell-based
Outline: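 Rat α3β4 nAChR in stably expressing HEK293 cells, FLIPR Membrane Potential Blue assay. Antagonist mode against (S)-nicotine at EC70–EC90. IC50 derived from concentration-inhibition curves. Means of 3–5 experiments in duplicate.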

[5] = biological target: Nicotinic acetylcholine receptor alpha-4/beta-2 (Mus musculus, UniProt Q8R493+Q9ERK7); assay: Antagonist activity at mouse alpha4beta2 nAChR expressed in HEK293 cells assessed as inhibition of (S)-nicotine-induced […] response measured up to 90 secs by FMP assay; format: cell-based
Outline: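 Mouse α4β2 nAChR in stably expressing HEK293T cells, FLIPR Membrane Potential Blue assay. IC50 came from concentration-inhibition curves. Means of 3–5 experiments in duplicate.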

[6] = biological target: T2, Neuronal acetylcholine receptor subunit alpha-7 (Homo sapiens, UniProt P36544); assay: Agonist activity at human alpha7 nAChR expressed in HEK293 cells co-expressing Ric-3/NACHO assessed as induction of calcium mobilization measured up to 90 secs in presence of PNU-120596 by FLIPR assay; format: cell-based
Outline: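 Human α7 nAChR stably co-expressed with Ric-3 and NACHO in HEK293 cells, Ca2+/Fluo-4 fluorescence assay. Assay buffer held 3 μM PNU-120596 (α7 PAM) to slow desensitization. Agonist concentration-response curves gave EC50 and Rmax. Means of 3–5 experiments run in duplicate.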

[7] = biological target: T2, Neuronal acetylcholine receptor subunit alpha-7; assay: Agonist activity at human alpha7 nAChR expressed in HEK293 cells co-expressing Ric-3/NACHO assessed as induction of calcium mobilization at 30 uM measured up to 90 secs in presence of PNU-120596 by FLIPR assay; format: cell-based
[8] = biological target: T2, Neuronal acetylcholine receptor subunit alpha-7; assay: Antagonist activity at human alpha7 nAChR expressed in HEK293 cells co-expressing Ric-3/NACHO assessed as inhibition of ACh-induced calcium mobilization measured up to 90 secs in presence of PNU-120596 by FLIPR assay; format: cell-based
Outline: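 Human α7 nAChR stably co-expressed with Ric-3/NACHO in HEK293 cells. Antagonist mode in the Ca2+/Fluo-4 assay: test ligand inhibits acetylcholine at EC70–EC90, with 3 μM PNU-120596 in the buffer. IC50 came from concentration-inhibition curves. Means of 3–5 experiments run in duplicate.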

[9] = biological target: T2, Neuronal acetylcholine receptor subunit alpha-7; assay: Agonist activity at human alpha7 nAChR expressed in HEK293 cells co-expressing Ric-3/NACHO assessed as induction of calcium mobilization at >= 10 uM measured up to 90 secs in presence of PNU-120596 by FLIPR assay; format: cell-based
Rattus norvegicus [10] = species on record: Rattus norvegicus; assay: Selectivity ratio of Ki for rat alpha4beta4 nAChR to Ki for rat alpha4beta2 nAChR
Rattus norvegicus [11] = species on record: Rattus norvegicus; assay: Selectivity ratio of Ki for rat alpha3beta4 nAChR to Ki for rat alpha4beta2 nAChR
[12] = biological target: T2, Neuronal acetylcholine receptor subunit alpha-7; assay: Agonist activity at human alpha7 nAChR expressed in HEK293 cells co-expressing Ric-3/NACHO assessed as induction of calcium mobilization at 0.3 to 3 uM measured up to 90 secs in presence of PNU-120596 by FLIPR assay; format: cell-based
[13] = biological target: Neuronal acetylcholine receptor; alpha4/beta2 (Rattus norvegicus) (UniProt P09483+P12390); assay: Potency index, ratio of DHbetaE Ki to test compound Ki for rat alpha4beta2 nAChR; format: protein-complex assay

Sequence of Nicotinic acetylcholine receptor alpha-4/beta-2 (Q9ERK7 whole entry): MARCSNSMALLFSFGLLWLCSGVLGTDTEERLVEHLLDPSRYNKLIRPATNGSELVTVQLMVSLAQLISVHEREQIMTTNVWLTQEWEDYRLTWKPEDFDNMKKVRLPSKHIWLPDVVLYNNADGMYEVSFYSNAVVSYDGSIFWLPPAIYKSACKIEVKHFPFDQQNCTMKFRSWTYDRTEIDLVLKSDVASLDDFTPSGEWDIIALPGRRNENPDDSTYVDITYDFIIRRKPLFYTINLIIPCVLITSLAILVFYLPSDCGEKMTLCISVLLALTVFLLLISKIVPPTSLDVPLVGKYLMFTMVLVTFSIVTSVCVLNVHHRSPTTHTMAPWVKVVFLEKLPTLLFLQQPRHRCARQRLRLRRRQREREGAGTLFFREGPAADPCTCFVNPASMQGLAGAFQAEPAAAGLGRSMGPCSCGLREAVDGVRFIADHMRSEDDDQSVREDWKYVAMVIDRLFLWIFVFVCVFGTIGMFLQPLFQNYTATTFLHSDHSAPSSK
Sequence of Nicotinic acetylcholine receptor alpha-4/beta-2 (Q8R493 whole entry): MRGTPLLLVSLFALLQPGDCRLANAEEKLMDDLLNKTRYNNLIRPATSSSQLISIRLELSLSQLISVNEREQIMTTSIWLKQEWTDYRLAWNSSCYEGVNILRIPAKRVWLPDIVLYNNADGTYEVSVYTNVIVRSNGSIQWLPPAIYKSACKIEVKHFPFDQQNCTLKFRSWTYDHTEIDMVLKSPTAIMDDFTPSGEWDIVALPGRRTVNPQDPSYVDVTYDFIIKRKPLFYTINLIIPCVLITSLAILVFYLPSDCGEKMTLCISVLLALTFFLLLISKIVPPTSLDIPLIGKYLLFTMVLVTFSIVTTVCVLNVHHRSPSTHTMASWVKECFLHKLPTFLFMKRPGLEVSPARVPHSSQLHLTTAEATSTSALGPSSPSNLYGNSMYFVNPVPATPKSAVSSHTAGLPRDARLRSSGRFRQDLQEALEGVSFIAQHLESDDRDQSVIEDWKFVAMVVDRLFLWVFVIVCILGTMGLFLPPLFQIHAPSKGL
T1 sequence (P04757 whole entry): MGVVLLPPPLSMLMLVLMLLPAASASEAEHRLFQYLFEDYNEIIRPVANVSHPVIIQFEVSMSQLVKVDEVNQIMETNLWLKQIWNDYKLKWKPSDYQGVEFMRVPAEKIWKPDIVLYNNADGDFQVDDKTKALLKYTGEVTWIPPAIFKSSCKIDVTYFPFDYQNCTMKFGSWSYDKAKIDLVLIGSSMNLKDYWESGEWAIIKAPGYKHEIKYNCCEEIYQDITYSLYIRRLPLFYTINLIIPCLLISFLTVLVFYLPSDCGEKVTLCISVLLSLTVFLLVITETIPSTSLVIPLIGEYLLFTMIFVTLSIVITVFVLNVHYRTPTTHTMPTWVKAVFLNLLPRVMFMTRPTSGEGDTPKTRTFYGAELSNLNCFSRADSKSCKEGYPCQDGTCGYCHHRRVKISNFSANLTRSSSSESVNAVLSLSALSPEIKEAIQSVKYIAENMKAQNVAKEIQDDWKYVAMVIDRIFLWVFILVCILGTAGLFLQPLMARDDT
T1 sequence (P12392 whole entry): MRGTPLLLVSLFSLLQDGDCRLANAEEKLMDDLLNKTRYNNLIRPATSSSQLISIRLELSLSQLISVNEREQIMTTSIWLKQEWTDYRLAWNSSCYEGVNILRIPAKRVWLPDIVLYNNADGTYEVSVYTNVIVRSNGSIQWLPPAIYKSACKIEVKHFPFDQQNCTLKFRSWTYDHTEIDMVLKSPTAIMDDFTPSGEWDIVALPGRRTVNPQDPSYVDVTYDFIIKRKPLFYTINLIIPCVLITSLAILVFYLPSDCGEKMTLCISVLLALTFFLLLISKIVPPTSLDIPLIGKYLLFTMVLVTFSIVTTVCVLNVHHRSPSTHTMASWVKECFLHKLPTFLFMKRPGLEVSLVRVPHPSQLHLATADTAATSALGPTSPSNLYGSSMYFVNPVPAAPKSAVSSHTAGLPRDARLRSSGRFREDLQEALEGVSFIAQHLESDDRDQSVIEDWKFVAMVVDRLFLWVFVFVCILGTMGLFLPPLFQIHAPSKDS
Sequence of Neuronal acetylcholine receptor; alpha4/beta4 (P09483 whole entry): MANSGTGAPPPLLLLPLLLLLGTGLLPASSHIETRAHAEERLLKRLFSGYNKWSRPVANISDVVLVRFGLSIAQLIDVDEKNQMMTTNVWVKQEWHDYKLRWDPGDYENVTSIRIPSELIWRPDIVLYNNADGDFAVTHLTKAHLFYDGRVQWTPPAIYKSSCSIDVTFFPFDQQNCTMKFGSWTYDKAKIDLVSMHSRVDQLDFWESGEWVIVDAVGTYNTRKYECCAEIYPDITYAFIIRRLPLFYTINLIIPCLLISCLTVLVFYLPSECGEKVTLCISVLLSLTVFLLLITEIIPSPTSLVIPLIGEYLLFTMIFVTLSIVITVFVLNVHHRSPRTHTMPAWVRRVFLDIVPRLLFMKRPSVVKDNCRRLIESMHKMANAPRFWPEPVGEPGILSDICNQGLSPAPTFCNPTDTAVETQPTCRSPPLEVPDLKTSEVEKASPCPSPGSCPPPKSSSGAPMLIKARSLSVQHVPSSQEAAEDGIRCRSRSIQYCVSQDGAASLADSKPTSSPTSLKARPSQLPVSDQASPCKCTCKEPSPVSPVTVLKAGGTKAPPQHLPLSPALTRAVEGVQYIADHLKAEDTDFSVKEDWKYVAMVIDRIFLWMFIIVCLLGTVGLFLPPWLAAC
Sequence of Neuronal acetylcholine receptor; alpha4/beta4 (P12392 whole entry): as the sequence (P12392 whole entry) above
Sequence of Neuronal acetylcholine receptor; alpha4/beta2 (P09483 whole entry): as the sequence (P09483 whole entry) above
Sequence of Neuronal acetylcholine receptor; alpha4/beta2 (P12390 whole entry): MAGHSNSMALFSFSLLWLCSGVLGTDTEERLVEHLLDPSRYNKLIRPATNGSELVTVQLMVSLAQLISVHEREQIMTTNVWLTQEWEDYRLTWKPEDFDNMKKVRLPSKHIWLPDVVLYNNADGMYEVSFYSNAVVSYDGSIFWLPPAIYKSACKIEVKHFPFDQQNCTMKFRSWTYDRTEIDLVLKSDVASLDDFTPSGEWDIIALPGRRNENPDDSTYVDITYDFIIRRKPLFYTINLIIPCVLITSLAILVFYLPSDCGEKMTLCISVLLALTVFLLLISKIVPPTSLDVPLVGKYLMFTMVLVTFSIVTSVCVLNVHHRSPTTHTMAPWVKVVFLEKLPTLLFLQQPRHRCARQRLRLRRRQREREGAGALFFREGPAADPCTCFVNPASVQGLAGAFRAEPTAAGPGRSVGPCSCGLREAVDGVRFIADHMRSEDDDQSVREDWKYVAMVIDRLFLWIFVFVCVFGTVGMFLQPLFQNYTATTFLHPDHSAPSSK
T2 sequence (P36544 whole entry): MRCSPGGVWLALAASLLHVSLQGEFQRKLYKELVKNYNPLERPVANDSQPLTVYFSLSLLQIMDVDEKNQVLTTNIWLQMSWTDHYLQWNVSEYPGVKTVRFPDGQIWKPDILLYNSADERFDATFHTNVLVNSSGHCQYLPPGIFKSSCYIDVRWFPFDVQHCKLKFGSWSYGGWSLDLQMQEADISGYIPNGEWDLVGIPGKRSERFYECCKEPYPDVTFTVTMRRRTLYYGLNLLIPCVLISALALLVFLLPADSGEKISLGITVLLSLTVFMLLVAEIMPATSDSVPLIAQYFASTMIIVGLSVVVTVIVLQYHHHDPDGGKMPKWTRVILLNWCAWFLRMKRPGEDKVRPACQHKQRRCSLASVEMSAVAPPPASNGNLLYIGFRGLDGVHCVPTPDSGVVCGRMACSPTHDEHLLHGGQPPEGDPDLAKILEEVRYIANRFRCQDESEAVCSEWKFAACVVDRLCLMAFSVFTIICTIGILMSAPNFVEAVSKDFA

Structure (SMILES) | pKi [1] | pKi [2] | pKi [3] | pIC50 [4] | pIC50 [5] | pEC50 [6] | Activity [7] | pIC50 [8] | Activity [9] | Ratio Ki (Rattus norvegicus [10]) | Ratio Ki (Rattus norvegicus [11]) | Activity [12] | Ratio Ki [13]
COc1cc2c(cc1OC)C1CCC[N+]1(C)CC2 (stereo not given) | 5.62 | 4.52 | 4.30 | 4.00 | 4.52 | 5.12 |  |  |  |  |  |  | 
c1c2c(cc3c1OCO3)[C@@H]1CCCN1CC2 | 5.35 | 4.00 | < 4.00 | < 4.00 | 4.52 |  | Active |  |  |  |  |  | 
CCC[N+]1(C)CCc2cc(OC)c(OC)cc2C1 (stereo not given) | 4.85 | 3.52 | 3.52 | < 3.52 | 4.52 | < 4.00 |  | < 4.00 |  |  |  |  | 
COc1cc2c(cc1OC)[C@H]1CCCN1CC2 | 5.60 | 4.00 | 4.00 | < 4.00 | 4.80 | < 4.00 |  | < 4.00 |  |  |  |  | 
COc1ccc2c(c1)C1CCC[N+]1(C)CC2 (stereo not given) | 6.64 | 6.04 | 5.03 | 4.30 | 5.74 | 5.92 |  |  |  |  |  |  | 
COc1cc2c(cc1OC)C1CCCN1CC2 (stereo not given) | 5.34 |  | 4.00 |  | 4.52 | < 4.00 |  | < 4.00 |  |  |  |  | 
CC[N+]1(C)CCc2cc(OC)c(OC)cc2C1 (stereo not given) | 5.01 | < 3.52 | < 3.52 | < 3.52 | 4.96 |  | Active |  |  |  |  |  | 
COc1cc2c(cc1OCc1ccccc1)C1CCCN1CC2 (stereo not given) | 4.30 | 3.52 | 3.52 | < 4.00 | 4.30 |  |  | 4.96 |  |  |  |  | 
COc1cc2c(cc1O)CN(C)CC2 |  |  | 4.00 | 4.00 |  | < 4.00 |  | < 4.00 |  |  |  |  | 
COc1cc2c(cc1OC)[C@@H]1CCC[N+]1(C)CC2 (stereo not given in full) | 4.60 | 5.12 | 4.60 | < 4.00 | < 4.00 | 5.19 |  |  |  |  |  |  | 
COc1ccc2c(c1)CCN1CCCC21 (stereo not given) | 4.60 | 4.00 | < 4.00 | < 4.00 | 4.00 | < 4.00 |  | < 4.00 |  |  |  |  | 
COc1ccc2c(c1)CC[N+]1(C)CCCC21 (stereo not given) | 5.44 | 4.92 | 4.60 | 4.00 | 4.52 | 5.28 |  |  |  |  |  |  | 
COC1CC=C2CCN3CCC4=C(CC(=O)OC4)[C@]23C1 (stereo not given in full) | 6.19 | 4.60 | 4.00 | 4.00 | 6.22 |  |  | 4.00 |  |  |  |  | 
COc1ccc2c(c1)C1CCCN1CC2 (stereo not given) | 5.85 | 5.48 | 4.00 | < 4.00 | 5.04 |  | Active |  |  |  |  |  | 
COc1cc2c(cc1OC)[C@H]1CCC[N+]1(C)CC2 (stereo not given in full) | 5.62 | 4.60 | 4.60 | < 4.00 | 5.14 | 5.29 |  |  |  |  |  |  | 
COc1cc2c(cc1OCc1ccccc1)CCN(C)C2 | 5.54 | 3.52 | 3.52 | 4.00 | 4.62 |  |  | 4.52 |  |  |  |  | 
COc1ccc2c(c1)CCN(C)C2 | 5.59 | 4.60 | 4.00 | < 4.00 | 5.21 | < 4.00 |  | < 4.00 |  |  |  |  | 
COc1cc2c(cc1OC)C[N+](C)(Cc1ccccc1)CC2 (stereo not given) | 4.52 | < 3.52 | 3.52 | < 3.52 | 4.52 |  |  | 5.70 |  |  |  |  | 
COc1cc2c(cc1OCc1ccccc1)CCN1CCCC21 (stereo not given) | 5.20 | 3.52 | 4.00 | 4.00 | 4.52 |  |  | 5.24 |  |  |  |  | 

Structure (SMILES) | pKi [1] | pKi [2] | pKi [3] | pIC50 [4] | pIC50 [5] | pEC50 [6] | Activity [7] | pIC50 [8] | Activity [9] | Ratio Ki (Rattus norvegicus [10]) | Ratio Ki (Rattus norvegicus [11]) | Activity [12] | Ratio Ki [13]
COc1cc2c(cc1OCc1ccccc1)C[N+](C)(C)CC2 | 5.35 | 4.77 | 4.52 | < 3.52 | 4.52 |  |  |  | inactive |  |  |  | 
C[N+]1(C)CCc2cc3c(cc2C1)OCO3 | 6.42 | 4.52 | 4.30 | < 3.52 | 4.92 | 5.59 |  |  |  | 80 | 130 |  | 
C=CC[N+]1(C)CCc2cc(OC)c(OC)cc2C1 (stereo not given) | 4.52 | 3.52 | < 3.52 | < 3.52 | 4.52 | < 4.00 |  | < 4.00 |  |  |  |  | 
COc1ccc(CC2c3cc(OC)c(OC)cc3CCN2C)cc1OC (stereo not given) [LAUDANOSINE] | 4.00 | < 4.00 | < 4.00 | < 4.00 | < 4.00 | < 4.00 |  | < 4.00 |  |  |  |  | 
COc1cc2c(cc1OCc1ccccc1)CN(C)CC2 | 4.82 | 3.52 | 3.52 | < 3.52 | 4.64 |  |  | 4.52 |  |  |  |  | 
COc1cc2c(cc1O)C[N+](C)(C)CC2 | 6.40 | 5.05 | 4.60 | < 4.00 | 5.92 | 6.00 |  |  |  |  |  |  | 
c1c2c(cc3c1OCO3)C1CCCN1CC2 (stereo not given) | 6.30 | 5.03 | < 4.00 |  | 5.64 |  | Active |  |  |  |  |  | 
COc1cc2c(cc1OC)CN(C)CC2 |  |  |  |  |  | < 4.00 |  | < 4.00 |  |  |  |  | 
COc1cc2c(cc1OC)[C@@H]1CCCN1CC2 | < 4.00 | < 4.00 | < 4.00 | < 4.00 | < 4.00 | < 4.00 |  | < 4.00 |  |  |  |  | 
C[N+]12CCCC1c1ccccc1CC2 (stereo not given) | 4.77 | 4.60 | 4.30 | < 4.00 | 4.30 | 5.66 |  |  |  |  |  |  | 
COc1cc2c(cc1OCc1ccccc1)C1CCC[N+]1(C)CC2 (stereo not given) | 4.96 | 3.52 | 3.52 | 3.52 | 5.24 |  |  |  | inactive |  |  | Dose-dependent effect | 
c1ccc2c(c1)CCN1CCCC21 (stereo not given) | 5.07 | 4.00 | 4.00 | < 4.00 | 4.82 |  |  | 4.00 |  |  |  |  | 
CN1CCc2cc3c(cc2C1)OCO3 | 4.77 |  |  |  |  | < 4.00 |  | < 4.00 |  |  |  |  | 
COc1cc2c(cc1OCc1ccccc1)CC[N+]1(C)CCCC21 (stereo not given) | 5.68 | 3.52 | 3.52 | 3.52 | 5.51 |  |  |  | inactive |  |  | Dose-dependent effect | 
C[N+]12CCCC1c1cc3c(cc1CC2)OCO3 (stereo not given) | 6.85 | 4.30 | 4.52 | 4.52 | 6.28 | 5.59 |  |  |  | 360 | 210 |  | 5
COc1cc2c(cc1OC)C[N+](C)(C)CC2 | 6.20 | 4.30 | 4.00 | < 3.52 | 4.96 | 5.05 |  |  |  |  |  |  | 
COc1ccc2c(c1)CC[N+](C)(C)C2 | 6.17 | 5.82 | 5.03 | < 4.00 | 5.85 | 5.36 |  |  |  |  |  |  | 
C[N+]12CCC[C@H]1c1cc3c(cc1CC2)OCO3 (stereo not given in full) | 4.60 | 4.60 | 4.60 | < 4.00 | < 4.00 | 5.27 |  |  |  |  |  |  | 
